# Source: the EternaBench riboswitch data
# Experiments:
# MS2 coat protein [1] = experiment: apparent Kd, MS2 coat protein; higher = weaker binding; RNA-MaP array; tryptophan 2.4 mM where present
# Procedure, shortened: (§1)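 In 100 mM Tris-HCl pH 7.5, 80 mM KCl, 4 mM MgCl2, BSA, DTT, yeast tRNA and Tween-20, SNAP-549-labelled MS2 coat protein was titrated from 0.7 or 1.5 nM, doubling to 3 µM, over designs transcribed by stalled E. coli RNA polymerase on Illumina sequencing-chip clusters. This was done first without ligand, then with ligand held constant. After green signal was normalised to red-channel RNA signal and control-cluster median Fmax, the apparent Kd was taken as the median of filtered per-cluster binding-curve fits.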
# MS2 coat protein [2] = experiment: apparent Kd, MS2 coat protein; higher = weaker binding; RNA-MaP array; theophylline 2 mM where present
# Procedure, shortened: as §1
# [3] = designed as: OFF switch for tryptophan, no ligand
# [4] = ligand present: tryptophan, designed as: OFF switch for tryptophan
# [5] = designed as: ON switch for tryptophan, no ligand
# [6] = ligand present: tryptophan, designed as: ON switch for tryptophan
# [7] = designed as: OFF switch for theophylline, no ligand
# [8] = ligand present: theophylline, designed as: OFF switch for theophylline
# [9] = designed as: ON switch for theophylline, no ligand
# [10] = ligand present: theophylline, designed as: ON switch for theophylline
sequence,measurement,setting,value
GAUAUGGAAACAUGUCAGAUCCUUACCGGUCGAGGACCGGUACGGCCGCCACUCGCAAAUAUUGUACAUGAGGAUCACCCAUGUA,apparent Kd,MS2 coat protein [1]; [3],13.1 nM
same,apparent Kd,MS2 coat protein [1]; [4],13.6 nM
UUUAAAUAGACGGCCGCCACUGGAAUUAAUACAUGAGGAUCACCCAUGUAGAGAGAAUAAUAAUACAGGACCGGGUCUUCAUGAA,apparent Kd,MS2 coat protein [1]; [5],31.4 nM
same,apparent Kd,MS2 coat protein [1]; [6],12.5 nM
GGAUUACGAAAGUAGUCCAUCAAGUUCGAGCGAGGACCGGUACGGCCGCCACUCGAACAUGAGGAUCACCCAUGUAGCGAAAGCU,apparent Kd,MS2 coat protein [1]; [5],284 nM
same,apparent Kd,MS2 coat protein [1]; [6],255 nM
AAUACCGGUCCUCGAAGGUGAUCCUCAUAACGAGGACCGGUACGGCCGCCACUCGAUAACAUGAGGAUCACCCAUGUAAUAAUAA,apparent Kd,MS2 coat protein [1]; [3],187 nM
same,apparent Kd,MS2 coat protein [1]; [4],138 nM
UGCAUGAGGAUCGCCCGUGUCGAGCCGGUGCGAGGACCGGUACGGCCGCCACUCGAGACAUGAGGAUCACCCAUGUUGUGCGUGA,apparent Kd,MS2 coat protein [1]; [3],56.5 nM
same,apparent Kd,MS2 coat protein [1]; [4],91.4 nM
AACAUGAGGAUCACCCAUGUGUCCUCGAAACGAGGACCGGUACGGCCGCCACUCGAAAGGUGUUGACGAAAAGUCAGCACCAAAA,apparent Kd,MS2 coat protein [1]; [3],302 nM
same,apparent Kd,MS2 coat protein [1]; [4],930 nM
CGAGUAAGAACAAUCGAAUAACGGUUUUCGCGAGGACCGGUACGGCCGCCACUCGUGUGAUAUAACACAUGAGGAUCACCCAUGU,apparent Kd,MS2 coat protein [1]; [5],26.3 nM
same,apparent Kd,MS2 coat protein [1]; [6],24.4 nM
AUAUAUACAUGAGGAUCACCCAUGUUAUUUCGAGGACCGGUACGGCCGCCACUCGAUAGAGUAGAAGUAACAUGUGUUAGUUGAU,apparent Kd,MS2 coat protein [1]; [5],22.3 nM
same,apparent Kd,MS2 coat protein [1]; [6],47 nM
CCUCAAUCGUCGGCCGCCACUGGAUCAUGCGGAUACAUGAGGAUCACCCAUGUGGGUGUGGUACGCAGGACCGGGACAAGACCCG,apparent Kd,MS2 coat protein [1]; [5],340 nM
same,apparent Kd,MS2 coat protein [1]; [6],244 nM
AAAGAUCGGAAACGAUCGGCGGCUUGGGCGCGAGGACCGGUACGGCCGCCACUCGGGAAACAUGAGGAUCACCCAUGUUGCUAGC,apparent Kd,MS2 coat protein [1]; [3],13.7 nM
same,apparent Kd,MS2 coat protein [1]; [4],15.2 nM
AUAAUGAGUGGUGGAUAGGUGAUCCUCUUACGAGGACCGGUACGGCCGCCACUCGAUAACAUGAGGAUCACCCAUGUAAUAAUAA,apparent Kd,MS2 coat protein [1]; [3],15.7 nM
same,apparent Kd,MS2 coat protein [1]; [4],49.9 nM
AGAUUCGACACGGCCGCCACUCGUGCCGGAUUACCGAGUGUCGAACAUGAGGAUCACCCAUGUACGAGGACCGGGUGUUGAGUCU,apparent Kd,MS2 coat protein [1]; [3],37.7 nM
same,apparent Kd,MS2 coat protein [1]; [4],262 nM
AGAAUAUAGUCGGCCGCCACUCUUCAUACAUGAGGAUCACCCAUGUUUAAUUCUUGGAUAUUCUUGAGGACCGGGACAUAGGCAU,apparent Kd,MS2 coat protein [1]; [5],18.4 nM
same,apparent Kd,MS2 coat protein [1]; [6],16.8 nM
ACAUGAGGAUCACCCAUGUACAUCACCCGACGAGGACCGGUACGGCCGCCACUCGGGUAUAUAUAUACAUCGGGUGAUUUUACGU,apparent Kd,MS2 coat protein [1]; [5],18.5 nM
same,apparent Kd,MS2 coat protein [1]; [6],18 nM
UGACAUUGCUCAGAUACCAGACAUGAGGAUCACCCAUGUACCAAGGUAAAGAAAUAACGUGUCCCUUGGCAGCUGAGCAAUGUCU,apparent Kd,MS2 coat protein [2]; [7],10.1 nM
same,apparent Kd,MS2 coat protein [2]; [8],98.8 nM
GAGCUGAUGUAGAGUGGAUAUCCUUGAGAUACCAGUACAGAAAUGUACCCUUGGCAGCUCUUCUUUACAUGAGGAUCACCCAUGU,apparent Kd,MS2 coat protein [2]; [7],13.1 nM
same,apparent Kd,MS2 coat protein [2]; [8],17.5 nM
AAUAACAUGAGGAUCACCCAUGUAAAAGAUACCAGAGUGAUGAUCCUCCCUUGGCAGCUUAAUAACGCUAUUGGAAACAAUAGCG,apparent Kd,MS2 coat protein [2]; [9],78.2 nM
same,apparent Kd,MS2 coat protein [2]; [10],122 nM
GAUGAACUAUUUGAUACCAGACUACAUGAGGAUCACCCAUGUGAGUUUAUACUUCAGUCAGUCCCUUGGCAGCAAAUAGUUUAUC,apparent Kd,MS2 coat protein [2]; [7],44.9 nM
same,apparent Kd,MS2 coat protein [2]; [8],99.3 nM
AGAUUACAUGUUUUAAUAAGAUAAACUGAUACCAGUGUAUAUAUUCACCCUUGGCAGCAGCAACAUGAGGAUCACCCAUGUAUUA,apparent Kd,MS2 coat protein [2]; [9],16 nM
same,apparent Kd,MS2 coat protein [2]; [10],15.2 nM
GCACCAGGUACGGAUACCAGACUCUGCCGAUUGGGUGAACAUGAGGAUCACCCAUGUUAGGUCCCUUGGCAGCCGUACCUGGUGC,apparent Kd,MS2 coat protein [2]; [7],28.3 nM
same,apparent Kd,MS2 coat protein [2]; [8],487 nM
UGUAUGUGAUCUGAUACCAGUCCCUUGGCAGCAACAUGAGGAUCACCCAUGUAGAUACCAGACCCUUGGCAGCAGAUCGCAUACU,apparent Kd,MS2 coat protein [2]; [9],9.06 nM
same,apparent Kd,MS2 coat protein [2]; [10],8.27 nM
AUACCUAAUGUUACGUUUUCCUUUUCAGAUACCAGACUUUACGUUGUCCCUUGGCAGCUGUAUUACAUGAGGAUCACCCAUGUUG,apparent Kd,MS2 coat protein [2]; [9],22 nM
same,apparent Kd,MS2 coat protein [2]; [10],29.7 nM
ACAUGAGGAUCACCCAUGUUCCUCAUUGAUACCAGUGAAUUUAGACGCCCUUGGCAGCGAGUUUUUUUAUAAGUUUUUUUUUUUU,apparent Kd,MS2 coat protein [2]; [7],665 nM
same,apparent Kd,MS2 coat protein [2]; [8],1160 nM
GGCUAGUGCAUCGAUACCAGCUACAUGAGGAUCACCCAUGUAGGAAGGGUGGUACUCGAUAGCCCUUGGCAGCGAACACCUCCGG,apparent Kd,MS2 coat protein [2]; [7],16.1 nM
same,apparent Kd,MS2 coat protein [2]; [8],31.4 nM
UGACAUUGCUCAGAUACCAGACAUGAGGAUCACCCAUGUGCCAACGUACAAAUAAUAAAUGUCCCUUGGCAGCUGAGCAAUGUCU,apparent Kd,MS2 coat protein [2]; [7],11.4 nM
same,apparent Kd,MS2 coat protein [2]; [8],35 nM
ACAUGAGGAUCACCCAUGUAAGGUCUUGAUACCAGACGAGAAGUAGUCCCUUGGCAGCAAAUACGUGAGGGUCACACAUGUGUAA,apparent Kd,MS2 coat protein [2]; [7],23 nM
same,apparent Kd,MS2 coat protein [2]; [8],46 nM
CGAGUCCGCUGAUGGGCUAAGUCAGGUGAUACCAGCCACUCCCGCGGCCCUUGGCAGCACAUGAGGAUCACCCAUGUAGGGCUUG,apparent Kd,MS2 coat protein [2]; [7],19.6 nM
same,apparent Kd,MS2 coat protein [2]; [8],338 nM
AUUAAUUGUCGUGAUACCAGACAUACAUGAGGAUCACCCAUGUUAAGUAACAUUUUUUAUGUCCCUUGGCAGCACUUUUUAAUUA,apparent Kd,MS2 coat protein [2]; [9],19.4 nM
same,apparent Kd,MS2 coat protein [2]; [10],11.5 nM
ACAUGAGGAUCACCCAUGUUCCUCAUUGAUACCAGUGAAUUUAGACGCCCUUGGCAGCGAGUUUAAGAAGAAGAAGUUUUUUUUU,apparent Kd,MS2 coat protein [2]; [7],667 nM
same,apparent Kd,MS2 coat protein [2]; [8],895 nM
CGCUACGUAACUGAUACCAGUGUACUGACAUGAGGAUCACCCAUGUUGGGUUUUGUUGUACACCCUUGGCAGCAGAAUCGUAGCG,apparent Kd,MS2 coat protein [2]; [7],70.3 nM
same,apparent Kd,MS2 coat protein [2]; [8],95.3 nM
CCUCAUGUGGUGCUGCACAUGAGAGGUGAUACCAGCAUCGAAAGAUGCCCUUGGCAGCACCAACAUGAGGAUCACCCAUGUAAUA,apparent Kd,MS2 coat protein [2]; [9],57.4 nM
same,apparent Kd,MS2 coat protein [2]; [10],135 nM
UACAGUACAACAGAUACCAGACAGUACUCUAGAUUGCAACAUGAGGAUCACCCAUGUAUAGUCCCUUGGCAGCUGUAAUGGGUGA,apparent Kd,MS2 coat protein [2]; [9],180 nM
same,apparent Kd,MS2 coat protein [2]; [10],441 nM
GAUGAUAUUGCAGAUACCAGACACAUGAGGAUCACCCAUGUCGUUGGGUCGCUGGGUCGUGUCCCUUGGCAGCUGCGAUAUCAUC,apparent Kd,MS2 coat protein [2]; [7],30.7 nM
same,apparent Kd,MS2 coat protein [2]; [8],263 nM
UCCUUAGAUACUGAUACCAGACUACAGUAAACAUGAGGAUCACCCAUGUUUGAUCACUAAGUCCCUUGGCAGCAGGUACAUGGGA,apparent Kd,MS2 coat protein [2]; [9],11.3 nM
same,apparent Kd,MS2 coat protein [2]; [10],9.08 nM
AUAUUAAAGAGUGAUACCAGACUACAUGAGGAUCACCCAUGUUACAUUUAAAUAUCAUUUGUCCCUUGGCAGCACAUUAAGUACA,apparent Kd,MS2 coat protein [2]; [7],17.4 nM
same,apparent Kd,MS2 coat protein [2]; [8],13.3 nM
CAGAACAUGAGGAUCACCCAUGUCAGGGAUACCAGCUCAGACAUGGGCCCUUGGCAGCUCUGUGGCUGACGAAAGUCAGCAUCUG,apparent Kd,MS2 coat protein [2]; [9],60.8 nM
same,apparent Kd,MS2 coat protein [2]; [10],185 nM
UCGACAGUGAACGAUACCAGCGUCACGUGGCCGGUGGUCACAUGAGGAUCACCCAUGUAACGCCCUUGGCAGCGUGCACGUAUCC,apparent Kd,MS2 coat protein [2]; [7],26.1 nM
same,apparent Kd,MS2 coat protein [2]; [8],184 nM
ACGUCCCGUUUACUCGUGGGUUAGGUCGAUACCAGUAUUCAAACUUACCCUUGGCAGCGACAUGAGGAUCACCCAUGUGCGAAGA,apparent Kd,MS2 coat protein [2]; [7],17.6 nM
same,apparent Kd,MS2 coat protein [2]; [8],99.5 nM
ACGUCCAGGUUAAUCGUGGACAUGGUCGAUACCAGUAUUUUAAUCUACCCUUGGCAGCGACAUGAGGAUCACCCAUGUGCGAUGA,apparent Kd,MS2 coat protein [2]; [7],12.5 nM
same,apparent Kd,MS2 coat protein [2]; [8],23.4 nM
AUCGUACCUGAGGAUACCAGCAUGUGAUCAUAACAUGAGGAUCACCCAUGUAAUCAGUGAUGCCCUUGGCAGCUUAGUCGAUACA,apparent Kd,MS2 coat protein [2]; [9],75.5 nM
same,apparent Kd,MS2 coat protein [2]; [10],45.2 nM
GGAAUUAAGACUGAUACCAGUCAAGAUAAUCAUAAGAAUAAACAUGAGGAUCACCCAUGUGACCCUUGGCAGCAGACUAAUACCG,apparent Kd,MS2 coat protein [2]; [9],31 nM
same,apparent Kd,MS2 coat protein [2]; [10],29.6 nM
ACGUCUCGUUUACUCGUGGGUUAGCUCGAUACCAGUAUUCAAACUUACCCUUGGCAGCGACAUGAGGAUCACCCAUGUGCGAAGA,apparent Kd,MS2 coat protein [2]; [7],16.4 nM
same,apparent Kd,MS2 coat protein [2]; [8],54.9 nM
AUUAUCAUGGUCAUAUAUAUUUCGUCAGAUACCAGACUAGAUAUAGUCCCUUGGCAGCUGUUACAUGAGGAUCACCCAUGUUAUA,apparent Kd,MS2 coat protein [2]; [7],116 nM
GAUGAUAUUGCAGAUACCAGACACAUGAGGAUCACCCAUGUCGCUGAGUUGCUGGAUCGUGUCCCUUGGCAGCUGCGAUAUCAUC,apparent Kd,MS2 coat protein [2]; [7],19.5 nM
same,apparent Kd,MS2 coat protein [2]; [8],180 nM
UCGUGUAUAACGGAUACCAGUGAGAAGGAUACAUGAGGAUCACCCAUGUGAGUUGAUGUACACCCUUGGCAGCUGUAUAUAUCUA,apparent Kd,MS2 coat protein [2]; [9],75.5 nM
same,apparent Kd,MS2 coat protein [2]; [10],49.6 nM
